The values that follow come from publication PMC10441415 (bioRxiv, 2023).

In data set [1] the test system is Mtb H37Rv. Also noted: species or system Mycobacterium tuberculosis. The following applies: in vivo.
Data set [2] relates to Mtb H37Rv. The arrangement: species or system Mycobacterium tuberculosis. The note with it: in vivo. This is another data set of the same source.
Data set [3] relates to lung inflammation of Mtb-infected mice. The arrangement: species or system BALB/c mice. The note with it: mouse, in vivo.
Data set [4] shares this test system. Also noted: species or system BALB/c mice. The note with it: mouse, in vivo. This is another data set of the same source.
The subject of data set [5] is Nos2, Ifn-γ, Tnf-α, Cd38, Egr2. The arrangement: species or system BALB/c mice. The note with it: mouse, in vivo.
A short description of data set [6]: Single-dose plasma pharmacokinetics, intraperitoneal. It is filed as in vivo, BALB/c mice. The note with it: single IP dose, sampling up to 24 hours. Summed up:
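Female BALB/c mice, 9–11 weeks old, each received one intraperitoneal dose (5 or 10 mg/kg) of the test compound, a tin metalloporphyrin HO-1 inhibitor, in sodium phosphate buffer (pH 7.4 – 7.8). Blood was drawn from three mice per time point at 0.25, 0.5, 1, 2, 4, 8 and 24 h. Plasma was assayed by LC-MS/MS. t1/2, tmax, Cmax, AUClast and AUCInf came from noncompartmental analysis.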

For data set [7] the following is noted: mouse, in vivo, ip.
In data set [8] the test system is human peripheral blood mononuclear cells. The note with it: cited from earlier work.
The test system of data set [9] is naive CD4+ and CD8+ T cells. The note with it: via interactions with CD14+ monocytes in vitro; cited from earlier work.
In the next data set the test system is Mtb. The note with it: C57BL/6 mice, chronic phase of infection; cited from earlier work.
The test system of another data set is Mtb-infected U937 cells. The following applies: cited from earlier work.
For data set [10] the following is noted: chronic treatment, wild-type mice; cited from earlier work.

Each structure is given as a SMILES string. Where “and” joins values, the source holds several entries; their conditions need not be identical. Identical values can stand only once.

As for `CCC1=C(C)c2cc3[n-]c(cc4[n-]c(cc5nc(cc1n2)C(C)=C5CC)c(C)c4CCC(=O)O)c(CCC(=O)O)c3C.[Cl-].[Cl-].[Sn+4]` [SnMP, stannsoporfin], in the data set with Mtb H37Rv [1], the “Additive effect on lung CFU when co-administered with SPaO” value is “neither SnPP nor SnMP adjunctive therapy showed an additive effect”, the “Enhancement of the bactericidal activity of RHZ” value is reported as “did not significantly enhance”, the “Mean lung log10 CFU count (±SD) at W2” value is recorded as 5.73 ± 0.22 log10 CFU and the “Mean lung log10 CFU count (±SD) at W4” value is listed as 5.36 ± 0.31 log10 CFU. Besides, in the data set with Mtb H37Rv [1], the “Mean lung log10 CFU count (±SD) at W6” value worked out at 5.98 ± 0.06 log10 CFU and the “Reduction of mean lung bacillary burden relative to vehicle control” value is reported as 0.67 log10 CFU. In the data set on Mtb H37Rv [2], the “Lung bacillary burdens relative to the SPaO regimen” value is reported as “did not significantly alter” and the Microbiological relapse rates result was “did not reduce microbiological relapse rates”. The “Gross or histological lung pathology” value in data set [3] is recorded as “did not significantly alter”. The “Lung/body weight ratio versus SPaO control regimen” value in data set [4] is listed as “did not differ statistically”. Further, in data set [5], the “Cd38 expression in lung compared to any other treatment group” value is reported as “significantly higher expression” and the “Tnf-α expression in lung relative to vehicle” value is listed as “reduced expression”. Besides, in data set [6], the “Last time point with detectable blood concentrations” value came to 8 h. Besides, the Tolerability entry in [7] is “well tolerated”. Moreover, the “Expression of pro-inflammatory cytokines” value in data set [8] is “induces the expression of pro-inflammatory cytokines”. For the same molecule, the “Activation, proliferation, and maturation of naive CD4+ and CD8+ T cells” value in [9] was “induce the activation, proliferation, and maturation”.
Turning to `C=Cc1c2[n-]c(c1C)/C=c1\[n-]/c(c(C)c1C=C)=C\c1[n-]c(c(CCC(=O)O)c1C)C=c1[n-]/c(c(C)c1CCC(=O)O)=C\2.[Sn+4]` [SnPP, tin-protoporphyrin IX], in the data set on Mtb H37Rv [1], the “Additive effect on lung CFU when co-administered with SPaO” value was “neither SnPP nor SnMP adjunctive therapy showed an additive effect”, the “Enhancement of the bactericidal activity of RHZ” value is listed as “did not significantly enhance”, the “Mean lung log10 CFU count (±SD) at W2” value turned out to be 5.52 ± 0.29 log10 CFU and the “Mean lung log10 CFU count (±SD) at W4” value came to 5.30 ± 0.30 log10 CFU. In addition, in the data set with Mtb H37Rv [1], the “Mean lung log10 CFU count (±SD) at W6” value was found to be 5.30 ± 0.19 log10 CFU; the “Reduction of mean lung bacillary burden relative to vehicle control” value is 0.88 log10 CFU; the “Reduction of mean lung bacterial burden relative to vehicle control” value is 1.2 log10 CFU and 1.1 log10 CFU. The “Last time point with detectable blood concentrations” value in data set [6] was 8 h. Further, the Lung bacillary burden entry in the data set on Mtb was “reduced the lung bacillary burden alone”. Further, the “Secretion of proinflammatory cytokines, including TNF-α” value in the data set with Mtb-infected U937 cells is given as “reduced the secretion of proinflammatory cytokines”. The “Tubulointerstitial inflammation and fibrosis” value in data set [10] was “can induce tubulointerstitial inflammation and fibrosis”.
